What was measured:
NIH3T3 [1] = test: Cytoprotective activity against GOX-induced oxidative stress in mouse NIH/3T3 cells assessed as increase in cell survival treated for 5 hrs with 15 mU/ml GOX challenge by MTT assay; format: functional, cell-based
In short: (§1)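 Cells plated at 7×10^4 per well; next day exposed for 5 h to compound (0.1–100 μM) with 15 mU/ml glucose oxidase in growth medium. Viability expressed relative to GOX-free cells; α-tocopherol positive control.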

NIH3T3 [2] = test: Cytoprotective activity against GOX-induced oxidative stress in mouse NIH/3T3 cells assessed as cell survival at 1 uM treated for 5 hrs with 15 mU/ml GOX challenge by MTT assay (reference value: 42.71 +/- 2.10%); format: functional; conditions: NIH3T3, 5 h, read-out: Survival
NIH3T3 [3] = test: Cytoprotective activity against GOX-induced cytotoxicity in mouse NIH/3T3 cells assessed as LDH release at 10 uM treated for 5 hrs with 15 mU/ml GOX challenge by spectrophotometric method (reference value: 63.34 +/- 1.85%); format: functional
NIH3T3 [4] = test: Cytoprotective activity against GOX-induced oxidative stress in mouse NIH/3T3 cells assessed as cell survival at 0.1 uM treated for 5 hrs with 15 mU/ml GOX challenge by MTT assay (reference value: 42.71 +/- 2.10%); format: functional; conditions: NIH3T3, 5 h, read-out: Survival
Hep 3B2 [5] = test: Proliferative activity against human Hep3B cells assessed as cell viability at 1 uM after 4 days by cell counting method relative to control; format: functional; conditions: 96 h, read-out: Activity
In short: (§2)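 Hep3B kept in DMEM/10% FBS, 37°C, 5% CO2, then seeded at 1×10^5 cells/ml in medium containing compound (0.1–100 μM; DMSO-only control) in monolayer. Cells were checked daily by microscope for attachment and morphology, and counted after 4 days, in triplicate, in three independent experiments. Counts are given as % of the 0 μM group.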

Hep 3B2 [6] = test: Cytoprotective activity against GOX-induced oxidative stress in human Hep3B cells assessed as cell survival at 10 uM treated for 5 hrs with 15 mU/ml GOX challenge by MTT assay (reference value: 41.51 +/- 1.39%); format: functional; conditions: read-out: Survival
NIH3T3 [7] = test: Cytoprotective activity against GOX-induced cytotoxicity in mouse NIH/3T3 cells assessed as LDH release at 1 uM treated for 5 hrs with 15 mU/ml GOX challenge by spectrophotometric method (reference value: 63.34 +/- 1.85%); format: functional
NIH3T3 [8] = test: Cytoprotective activity against GOX-induced cytotoxicity in mouse NIH/3T3 cells assessed as decrease in LDH release treated for 5 hrs with 15 mU/ml GOX challenge by spectrophotometric method; format: functional, cell-based
Hep 3B2 [9] = test: Cytoprotective activity against GOX-induced cytotoxicity in human Hep3B cells assessed as LDH release at 100 uM treated for 5 hrs with 15 mU/ml GOX challenge by spectrophotometric method (reference value: 60.94 +/- 1.18%); format: functional
Hep 3B2 [10] = test: Cytoprotective activity against GOX-induced oxidative stress in human Hep3B cells assessed as cell survival at 1 uM treated for 5 hrs with 15 mU/ml GOX challenge by MTT assay (reference value: 41.51 +/- 1.39%); format: functional; conditions: read-out: Survival
NIH3T3 [11] = test: Cytoprotective activity against GOX-induced cytotoxicity in mouse NIH/3T3 cells assessed as LDH release at 100 uM treated for 5 hrs with 15 mU/ml GOX challenge by spectrophotometric method (reference value: 63.34 +/- 1.85%); format: functional
Hep 3B2 [12] = test: Proliferative activity against human Hep3B cells assessed as cell viability at 0.1 uM after 4 days by cell counting method relative to control; format: functional; conditions: 96 h, read-out: Activity; in short: as §2
Hep 3B2 [13] = test: Cytotoxicity against human Hep3B cells assessed as effect on cell attachment at 0.1 to 100 uM measured every day during 4 days incubation period by microscopic method; format: cell-based; conditions: hep 3b2, 96 h; in short: as §2
Hep 3B2 [14] = test: Cytotoxicity against human Hep3B cells assessed as effect on cell morphology at 0.1 to 100 uM measured every day during 4 days incubation period by microscopic method; format: cell-based; conditions: hep 3b2, 96 h; in short: as §2
Hep 3B2 [15] = test: Proliferative activity against human Hep3B cells assessed as cell viability at 100 uM after 4 days by cell counting method relative to control; format: functional; conditions: 96 h, read-out: Activity; in short: as §2
Hep 3B2 [16] = test: Cytoprotective activity against GOX-induced cytotoxicity in human Hep3B cells assessed as LDH release at 10 uM treated for 5 hrs with 15 mU/ml GOX challenge by spectrophotometric method (reference value: 60.94 +/- 1.18%); format: functional
Hep 3B2 [17] = test: Cytoprotective activity against GOX-induced cytotoxicity in human Hep3B cells assessed as LDH release at 0.1 uM treated for 5 hrs with 15 mU/ml GOX challenge by spectrophotometric method (reference value: 60.94 +/- 1.18%); format: functional
NIH3T3 [18] = test: Cytoprotective activity against GOX-induced cytotoxicity in mouse NIH/3T3 cells assessed as LDH release at 0.1 uM treated for 5 hrs with 15 mU/ml GOX challenge by spectrophotometric method (reference value: 63.34 +/- 1.85%); format: functional
Hep 3B2 [19] = test: Cytoprotective activity against GOX-induced oxidative stress in human Hep3B cells assessed as cell survival at 100 uM treated for 5 hrs with 15 mU/ml GOX challenge by MTT assay (reference value: 41.51 +/- 1.39%); format: functional; conditions: read-out: Survival
NIH3T3 [20] = test: Cytoprotective activity against GOX-induced oxidative stress in mouse NIH/3T3 cells assessed as cell survival at 10 uM treated for 5 hrs with 15 mU/ml GOX challenge by MTT assay (reference value: 42.71 +/- 2.10%); format: functional; conditions: NIH3T3, 5 h, read-out: Survival
Hep 3B2 [21] = test: Proliferative activity against human Hep3B cells assessed as cell viability after 4 days by cell counting method; format: functional, cell-based; in short: as §2
Hep 3B2 [22] = test: Cytoprotective activity against GOX-induced cytotoxicity in human Hep3B cells assessed as decrease in LDH release treated for 5 hrs with 15 mU/ml GOX challenge by spectrophotometric method; format: functional, cell-based
Hep 3B2 [23] = test: Cytoprotective activity against GOX-induced cytotoxicity in human Hep3B cells assessed as LDH release at 1 uM treated for 5 hrs with 15 mU/ml GOX challenge by spectrophotometric method (reference value: 60.94 +/- 1.18%); format: functional
Hep 3B2 [24] = test: Proliferative activity against human Hep3B cells assessed as cell viability at 10 uM after 4 days by cell counting method relative to control; format: functional; conditions: 96 h, read-out: Activity; in short: as §2
NIH3T3 [25] = test: Cytoprotective activity against GOX-induced oxidative stress in mouse NIH/3T3 cells assessed as cell survival at 100 uM treated for 5 hrs with 15 mU/ml GOX challenge by MTT assay (reference value: 42.71 +/- 2.10%); format: functional; conditions: NIH3T3, 5 h, read-out: Survival
Hep 3B2 [26] = test: Cytoprotective activity against GOX-induced oxidative stress in human Hep3B cells assessed as increase in cell survival treated for 5 hrs with 15 mU/ml GOX challenge by MTT assay; format: functional, cell-based; in short: as §1
Hep 3B2 [27] = test: Cytoprotective activity against GOX-induced oxidative stress in human Hep3B cells assessed as cell survival at 0.1 uM treated for 5 hrs with 15 mU/ml GOX challenge by MTT assay (reference value: 41.51 +/- 1.39%); format: functional; conditions: read-out: Survival

Row | Structure (SMILES) | Activity (NIH3T3 [1]) | viability at 1 µM (NIH3T3 [2]) | Activity (NIH3T3 [3]) | viability at 0.1 µM (NIH3T3 [4]) | viability at 10 µM (Hep 3B2 [6]) | Activity (NIH3T3 [7]) | Activity (NIH3T3 [8]) | Activity (Hep 3B2 [9]) | viability at 1 µM (Hep 3B2 [10]) | Activity (NIH3T3 [11]) | Activity (Hep 3B2 [16]) | Activity (Hep 3B2 [17]) | Activity (NIH3T3 [18]) | viability at 100 µM (Hep 3B2 [19]) | viability at 10 µM (NIH3T3 [20]) | Activity (Hep 3B2 [22]) | Activity (Hep 3B2 [23]) | viability at 100 µM (NIH3T3 [25]) | Activity (Hep 3B2 [26]) | viability at 0.1 µM (Hep 3B2 [27]) | further results
1 | O=C(/C=C/c1ccc(O)cc1)c1ccc(O)cc1O [ISOLIQUIRITIGENIN] | Dose-dependent effect | 59.2% | 22.67% | 44.8% | 66.2% | 26.03% | Dose-dependent effect | 10.1% | 62.9% | 8.85% | 21.06% | 27.14% | 44.26% | 75.3% | 71.9% | Dose-dependent effect | 24.29% | 82.9% | Dose-dependent effect | 41.9% | viability at 1 µM (Hep 3B2 [5]): 103%; viability at 0.1 µM (Hep 3B2 [12]): 101%; Activity (Hep 3B2 [13]): Non-Toxic; Activity (Hep 3B2 [14]): Non-Toxic; viability at 100 µM (Hep 3B2 [15]): 126%; Activity (Hep 3B2 [21]): Dose-dependent effect; viability at 10 µM (Hep 3B2 [24]): 109%
2 | CC(C)C(=O)O[C@@H]1Cc2c(ccc3ccc(=O)oc23)OC1(C)C | Dose-dependent effect | 55.6% | 19.53% | 45.7% | 66.5% | 25.89% | Dose-dependent effect | 7.64% | 56.1% | 8.13% | 18.04% | 28.99% | 31.31% | 82.3% | 67.4% | Dose-dependent effect | 23.78% | 83.1% | Dose-dependent effect | 44.8% | viability at 1 µM (Hep 3B2 [5]): 101%; viability at 0.1 µM (Hep 3B2 [12]): 100%; Activity (Hep 3B2 [13]): Non-Toxic; Activity (Hep 3B2 [14]): Non-Toxic; viability at 100 µM (Hep 3B2 [15]): 147%; Activity (Hep 3B2 [21]): Dose-dependent effect; viability at 10 µM (Hep 3B2 [24]): 110%
3 | CC(C)=CCCC(C)(O)C1Cc2c(O)ccc(C(=O)/C=C/c3ccc(O)cc3)c2O1 (stereo unspecified) | Dose-dependent effect | 44.4% | 15% | 43.5% | 62.1% | 21.87% | Dose-dependent effect | 8.14% | 49% | 12.35% | 19.08% | 25.13% | 27.7% | 76% | 57.5% | Dose-dependent effect | 19.53% | 77.8% | Dose-dependent effect | 42.9% | viability at 1 µM (Hep 3B2 [5]): 102%; viability at 0.1 µM (Hep 3B2 [12]): 100%; Activity (Hep 3B2 [13]): Non-Toxic; Activity (Hep 3B2 [14]): Non-Toxic; viability at 100 µM (Hep 3B2 [15]): 113%; Activity (Hep 3B2 [21]): Dose-dependent effect; viability at 10 µM (Hep 3B2 [24]): 104%
4 | Cc1c(C)c2c(c(C)c1O)CC[C@@](C)(CCC[C@H](C)CCC[C@H](C)CCCC(C)C)O2 [ALPHA-TOCOPHEROL] | Dose-dependent effect | 65.8% | 15.02% | 61.2% | 70.7% | 22.37% | Dose-dependent effect | 13% | 66.8% | 10.51% | 18.89% | 25.13% | 26.51% | 79.6% | 69.1% | Dose-dependent effect | 21.14% | 77.9% | Dose-dependent effect | 62.2% | 

Reference: ChEMBL document CHEMBL4020804, “Minor phenolics from Angelica keiskei and their proliferative effects on Hep3B cells” (Bioorg Med Chem Lett, 2017)
